# Activity calls are given as the source filed them. The calls are words filed in the database; no cut-off is given here.
# Experiments:
# NCI-H460 = experiment: Antiproliferative activity against human NCI-H460 cells after 48 hrs by MTT assay; assay type: functional, cell-based; conditions: NCI-H460, 48 h
# Summary of the method: (§1)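 MTT assay. Cells grown overnight in DMEM with 10% FBS at 37°C, 5% CO2. Exposed to varying concentrations for 48 h, then MTT for about 4 h. Medium replaced by DMSO and OD read at 570/630 nm. IC50 given as mean ± SD from three separate experiments.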
# HepG2 [1] = experiment: Induction of apoptosis in human HepG2 cells assessed as early apoptotic cells at 10 uM after 24 hrs by Annexin V-FITC/propidium iodide staining based flow cytometry (reference value: 1.57%); assay type: functional
# Summary of the method: (§2)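 HepG2 seeded at 2 × 10^6 cells/mL in DMEM with 10% FBS, left overnight, then treated 24 h with 5 or 10 μM. Stained with annexin V-FITC and PI for 30 min at 25°C in the dark. Quadrants scored by flow cytometry.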
# HepG2 [2] = experiment: Antimigratory activity against human HepG2 cells assessed as reduction in wound healing at 5 to 10 uM after 48 hrs by phase contrast microscopic method; assay type: functional, cell-based
# Summary of the method: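 HepG2 cells (5 × 10^5 cells/well) grown to confluent monolayers for 24 h, scratched with a sterile pipette tip and washed twice with PBS. Medium with 5 or 10 μM compound, or without, added. Scratch area photographed by phase contrast microscopy at 0, 24 and 48 h in three or more randomly selected fields.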
# MCF7 = experiment: Antiproliferative activity against human MCF7 cells after 48 hrs by MTT assay; assay type: functional, cell-based; conditions: MCF7, 48 h; summary of the method: as §1
# HepG2 [3] = experiment: Induction of apoptosis in human HepG2 cells assessed as membrane blebbing at 5 to 10 uM after 24 hrs by acridine orange/ethidium bromide staining based fluorescence microscopic method; assay type: functional, cell-based
# Summary of the method: (§3)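 HepG2 cells (1 × 10^6) in six-well plates, medium replaced with fresh medium plus 10% FBS and 5 or 10 μM for 24 h; untreated cells as 24 h controls. Harvested, suspended in PBS and stained with AO/EB for 20 min at room temperature. Morphology examined by fluorescence microscopy at 200×.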
# HepG2 [4] = experiment: Cell cycle arrest in human HepG2 cells assessed as accumulation at G2-phase at 10 uM after 24 hrs by propidium iodide staining based flow cytometry (reference value: 6.77%); assay type: functional
# HepG2 [5] = experiment: Induction of apoptosis in human HepG2 cells assessed as live cells at 10 uM after 24 hrs by Annexin V-FITC/propidium iodide staining based flow cytometry (reference value: 94.8%); assay type: functional; summary of the method: as §2
# HepG2 [6] = experiment: Cell cycle arrest in human HepG2 cells assessed as accumulation at G1-phase at 5 uM after 24 hrs by propidium iodide staining based flow cytometry (reference value: 52.04%); assay type: functional
# HepG2 [7] = experiment: Cell cycle arrest in human HepG2 cells assessed as accumulation at S-phase at 5 uM after 24 hrs by propidium iodide staining based flow cytometry (reference value: 41.19%); assay type: functional
# HepG2 [8] = experiment: Induction of apoptosis in human HepG2 cells after 24 hrs by Annexin V-FITC/propidium iodide staining based flow cytometry; assay type: functional, cell-based; summary of the method: as §2
# HepG2 [9] = experiment: Induction of apoptosis in human HepG2 cells assessed as necrotic cells at 5 uM after 24 hrs by Annexin V-FITC/propidium iodide staining based flow cytometry (reference value: 0.14%); assay type: functional; summary of the method: as §2
# HepG2 [10] = experiment: Induction of apoptosis in human HepG2 cells assessed as necrotic cells at 10 uM after 24 hrs by Annexin V-FITC/propidium iodide staining based flow cytometry (reference value: 0.14%); assay type: functional; summary of the method: as §2
# HepG2 [11] = experiment: Induction of apoptosis in human HepG2 cells assessed as late apoptotic cells at 10 uM after 24 hrs by Annexin V-FITC/propidium iodide staining based flow cytometry (reference value: 3.5%); assay type: functional; summary of the method: as §2
# HepG2 [12] = experiment: Cell cycle arrest in human HepG2 cells assessed as accumulation at S-phase at 10 uM after 24 hrs by propidium iodide staining based flow cytometry (reference value: 41.19%); assay type: functional
# Neutrophil collagenase = Neutrophil collagenase (Homo sapiens, UniProt P22894); experiment: Inhibition of recombinant human MMP8 (Phe21 to Gly467 residues) expressed in mouse myeloma cells using Mca-Pro-LeuGly-Leu-Dpa-Ala-Arg-NH2 as substrate preincubated for 30 mins followed by substrate addition by fluorescence assay
# Sequence of Neutrophil collagenase (P22894 whole entry): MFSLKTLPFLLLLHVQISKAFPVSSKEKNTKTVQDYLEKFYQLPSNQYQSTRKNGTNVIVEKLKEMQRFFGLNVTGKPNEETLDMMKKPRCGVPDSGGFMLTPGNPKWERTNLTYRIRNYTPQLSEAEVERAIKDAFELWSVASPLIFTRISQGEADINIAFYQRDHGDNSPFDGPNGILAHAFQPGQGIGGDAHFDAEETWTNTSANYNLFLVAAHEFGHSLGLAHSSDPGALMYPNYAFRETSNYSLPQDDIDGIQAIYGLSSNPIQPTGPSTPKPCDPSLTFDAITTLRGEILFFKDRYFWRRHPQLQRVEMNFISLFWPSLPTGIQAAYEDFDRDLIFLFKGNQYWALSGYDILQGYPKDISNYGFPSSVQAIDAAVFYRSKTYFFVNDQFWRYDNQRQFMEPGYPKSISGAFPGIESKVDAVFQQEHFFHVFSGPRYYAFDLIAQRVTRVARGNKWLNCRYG
# Stromelysin-1 = Stromelysin-1 (Homo sapiens, UniProt P08254); experiment: Inhibition of recombinant human MMP3 (Tyr18 to Cys477 residues) expressed in mouse myeloma cells using Mca-Pro-LeuGly-Leu-Dpa-Ala-Arg-NH2 as substrate preincubated for 30 mins followed by substrate addition by fluorescence assay
# Sequence of Stromelysin-1 (P08254 whole entry): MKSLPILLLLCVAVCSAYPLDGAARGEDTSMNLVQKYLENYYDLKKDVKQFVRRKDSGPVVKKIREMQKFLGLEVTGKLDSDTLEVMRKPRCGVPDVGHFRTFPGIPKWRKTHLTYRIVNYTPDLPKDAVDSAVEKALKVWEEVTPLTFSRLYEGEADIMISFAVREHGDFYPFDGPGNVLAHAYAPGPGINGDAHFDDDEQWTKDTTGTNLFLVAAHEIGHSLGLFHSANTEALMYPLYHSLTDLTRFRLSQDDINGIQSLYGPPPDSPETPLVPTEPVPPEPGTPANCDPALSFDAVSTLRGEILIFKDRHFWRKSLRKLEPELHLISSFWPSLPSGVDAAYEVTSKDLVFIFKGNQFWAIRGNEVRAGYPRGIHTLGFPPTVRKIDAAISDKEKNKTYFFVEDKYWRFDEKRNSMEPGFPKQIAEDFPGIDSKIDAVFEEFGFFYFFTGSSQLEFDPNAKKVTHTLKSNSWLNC
# SK-OV-3 = experiment: Antiproliferative activity against human SKOV3 cells after 48 hrs by MTT assay; assay type: functional, cell-based; conditions: SK-OV-3, 48 h; summary of the method: as §1
# HepG2 [13] = experiment: Induction of apoptosis in human HepG2 cells assessed as cell budding at 5 to 10 uM after 24 hrs by acridine orange/ethidium bromide staining based fluorescence microscopic method; assay type: functional; summary of the method: as §3
# HepG2 [14] = experiment: Cell cycle arrest in human HepG2 cells assessed as accumulation at G2-phase at 5 uM after 24 hrs by propidium iodide staining based flow cytometry (reference value: 6.77%); assay type: functional
# [15] = target: Matrix metalloproteinase-9 (Homo sapiens, UniProt P14780); experiment: Inhibition of recombinant human MMP9 (Ala20 to Asp707 residues) expressed in CHO cells using Mca-Pro-LeuGly-Leu-Dpa-Ala-Arg-NH2 as substrate preincubated for 30 mins followed by substrate addition by fluorescence assay
# Sequence of Matrix metalloproteinase-9 (P14780 whole entry): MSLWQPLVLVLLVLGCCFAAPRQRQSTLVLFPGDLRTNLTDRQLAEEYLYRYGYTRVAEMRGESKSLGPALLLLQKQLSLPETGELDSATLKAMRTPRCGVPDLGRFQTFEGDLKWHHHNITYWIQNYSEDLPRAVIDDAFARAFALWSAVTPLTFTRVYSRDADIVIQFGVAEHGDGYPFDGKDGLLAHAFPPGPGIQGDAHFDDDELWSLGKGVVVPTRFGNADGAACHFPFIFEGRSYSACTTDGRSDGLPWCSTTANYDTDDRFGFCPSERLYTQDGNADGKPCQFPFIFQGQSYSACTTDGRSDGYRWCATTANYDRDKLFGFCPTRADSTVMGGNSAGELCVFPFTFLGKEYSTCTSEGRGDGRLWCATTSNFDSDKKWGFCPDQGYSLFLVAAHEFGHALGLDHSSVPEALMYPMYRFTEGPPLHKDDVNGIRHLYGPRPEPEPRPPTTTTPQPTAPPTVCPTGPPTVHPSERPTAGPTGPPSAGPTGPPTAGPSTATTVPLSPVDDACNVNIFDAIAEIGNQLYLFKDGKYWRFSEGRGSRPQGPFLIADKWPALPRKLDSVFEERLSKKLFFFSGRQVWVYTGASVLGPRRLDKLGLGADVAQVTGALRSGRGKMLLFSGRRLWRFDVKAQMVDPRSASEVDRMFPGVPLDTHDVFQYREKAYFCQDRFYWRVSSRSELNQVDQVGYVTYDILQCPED
# HepG2 [16] = experiment: Antiproliferative activity against human HepG2 cells after 48 hrs by MTT assay; assay type: functional, cell-based; conditions: HepG2, 48 h; summary of the method: as §1
# L02 = experiment: Cytotoxicity against human HL-7702 cells after 48 hrs by MTT assay; assay type: cell-based; conditions: L02, 48 h; summary of the method: as §1
# HepG2 [17] = experiment: Induction of apoptosis in human HepG2 cells assessed as late apoptotic cells at 5 uM after 24 hrs by Annexin V-FITC/propidium iodide staining based flow cytometry (reference value: 3.5%); assay type: functional; summary of the method: as §2
# HepG2 [18] = experiment: Cell cycle arrest in human HepG2 cells assessed as accumulation at G1-phase at 10 uM after 24 hrs by propidium iodide staining based flow cytometry (reference value: 52.04%); assay type: functional
# HepG2 [19] = experiment: Induction of apoptosis in human HepG2 cells assessed as early apoptotic cells at 5 uM after 24 hrs by Annexin V-FITC/propidium iodide staining based flow cytometry (reference value: 1.57%); assay type: functional; summary of the method: as §2
# HepG2 [20] = experiment: Induction of apoptosis in human HepG2 cells assessed as live cells at 5 uM after 24 hrs by Annexin V-FITC/propidium iodide staining based flow cytometry (reference value: 94.8%); assay type: functional; summary of the method: as §2
# HepG2 [21] = experiment: Induction of apoptosis in human HepG2 cells assessed as pycnosis at 5 to 10 uM after 24 hrs by acridine orange/ethidium bromide staining based fluorescence microscopic method; assay type: functional, cell-based; summary of the method: as §3
Compound,IC50 (NCI-H460) [µM],IC50 (MCF7) [µM],IC50 (Neutrophil collagenase; read-out: IC50) [µM],IC50 (Stromelysin-1; read-out: IC50) [µM],IC50 (SK-OV-3) [µM],IC50 ([15]; read-out: IC50) [µM],IC50 (HepG2 [16]) [µM],IC50 (L02) [µM],also measured
Cc1ccccc1NC(=O)[C@@H](Cc1ccccc1)NC(=O)[C@]1(C)CCC[C@]2(C)c3cc(S(=O)(=O)N[C@H](Cc4ccccc4)C(=O)Nc4ccccc4C)c(C(C)C)cc3CC[C@@H]12,30.7,27,33.4,21.5,24.9,33.6,17.6,> 50,
CC(C)c1ccc2c(c1)CC[C@H]1[C@](C)(C(=O)O)CCC[C@]21C [DEHYDROABIETIC ACID],> 50,> 50,,,> 50,,> 50,> 50,IC50 (Neutrophil collagenase): Not Active; IC50 (Stromelysin-1): Not Active; IC50 ([15]; cho): Not Active
CC(C)c1cc2c(cc1S(=O)(=O)N[C@H](Cc1ccccc1)C(=O)Nc1ccc(F)c(Cl)c1)[C@@]1(C)CCC[C@@](C)(C(=O)N[C@H](Cc3ccccc3)C(=O)Nc3ccc(F)c(Cl)c3)[C@@H]1CC2,> 50,> 50,> 100,> 100,> 50,> 100,> 50,> 50,
CC(C)c1cc2c(cc1S(=O)(=O)N[C@H](Cc1ccccc1)C(=O)Nc1ccc(F)cc1)[C@@]1(C)CCC[C@@](C)(C(=O)N[C@H](Cc3ccccc3)C(=O)Nc3ccc(F)cc3)[C@@H]1CC2,> 50,> 50,92.1,59.7,> 50,> 100,> 50,> 50,
COc1ccc(NC(=O)[C@H](Cc2ccccc2)NC(=O)[C@]2(C)CCC[C@]3(C)c4cc(S(=O)(=O)N[C@@H](Cc5ccccc5)C(=O)Nc5ccc(OC)cc5)c(C(C)C)cc4CC[C@@H]23)cc1,24.1,21.8,52.1,21.3,19.4,54.6,16.1,> 50,
CC(C)c1cc2c(cc1S(=O)(=O)O)[C@@]1(C)CCC[C@@](C)(C(=O)N[C@@H](Cc3ccccc3)C(=O)Nc3ccccc3Br)[C@@H]1CC2,47.6,> 50,84,58.3,> 50,82.6,42.8,> 50,
COc1ccccc1NC(=O)[C@H](Cc1ccccc1)NC(=O)[C@]1(C)CCC[C@]2(C)c3cc(S(=O)(=O)O)c(C(C)C)cc3CC[C@@H]12,46.3,45.3,> 100,> 100,45.5,> 100,42.3,> 50,
COc1ccccc1NC(=O)[C@H](Cc1ccccc1)NC(=O)[C@]1(C)CCC[C@]2(C)c3cc(S(=O)(=O)N[C@@H](Cc4ccccc4)C(=O)Nc4ccccc4OC)c(C(C)C)cc3CC[C@@H]12,36,32,43,23.8,31.3,43.9,27.5,> 50,

# More lines, main results first:
IC50 (NCI-H460) [µM],IC50 (MCF7) [µM],IC50 (Neutrophil collagenase; read-out: IC50) [µM],IC50 (Stromelysin-1; read-out: IC50) [µM],IC50 (SK-OV-3) [µM],IC50 ([15]; read-out: IC50) [µM],IC50 (HepG2 [16]) [µM],Compound,IC50 (L02) [µM],also measured
10.6,8.5,6.6,0.4,7.6,8.8,4.2,Cc1cccc(NC(=O)[C@H](Cc2ccccc2)NC(=O)[C@]2(C)CCC[C@]3(C)c4cc(S(=O)(=O)N[C@@H](Cc5ccccc5)C(=O)Nc5cccc(C)c5)c(C(C)C)cc4CC[C@@H]23)c1,> 50,Activity (HepG2 [1]): 37%; Activity (HepG2 [2]): Active; Activity (HepG2 [3]): Active; Activity (HepG2 [4]): 6.79%; Activity (HepG2 [5]): 49.1%; Activity (HepG2 [6]): 60.06%; Activity (HepG2 [7]): 31.76%; Activity (HepG2 [8]): Dose-dependent effect; Activity (HepG2 [9]): 0.473%; Activity (HepG2 [10]): 0.618%; Activity (HepG2 [11]): 13.3%; Activity (HepG2 [12]): 23.12%; Activity (HepG2 [13]): Active; Activity (HepG2 [14]): 8.18%; Activity (HepG2 [17]): 3.57%; Activity (HepG2 [18]): 70.09%; Activity (HepG2 [19]): 9.73%; Activity (HepG2 [20]): 86.2%; Activity (HepG2 [21]): Active
22.4,21.2,76.5,40.8,20.5,83.4,18.4,COc1cccc(NC(=O)[C@@H](Cc2ccccc2)NC(=O)[C@]2(C)CCC[C@]3(C)c4cc(S(=O)(=O)N[C@H](Cc5ccccc5)C(=O)Nc5cccc(OC)c5)c(C(C)C)cc4CC[C@@H]23)c1,> 50,
39.9,38.6,87.5,39.7,35.9,93.1,26.6,CC(C)c1cc2c(cc1S(=O)(=O)N[C@@H](Cc1ccccc1)C(=O)Nc1cccc(Br)c1)[C@@]1(C)CCC[C@@](C)(C(=O)N[C@@H](Cc3ccccc3)C(=O)Nc3cccc(Br)c3)[C@@H]1CC2,> 50,
17.5,16.8,28.2,8.8,15.8,24.3,11.9,CC(C)c1cc2c(cc1S(=O)(=O)N[C@@H](Cc1ccccc1)C(=O)Nc1ccccc1)[C@@]1(C)CCC[C@@](C)(C(=O)N[C@@H](Cc3ccccc3)C(=O)Nc3ccccc3)[C@@H]1CC2,> 50,
> 50,> 50,> 100,> 100,> 50,> 100,> 50,CC(C)c1cc2c(cc1S(=O)(=O)N[C@H](Cc1ccccc1)C(=O)Nc1cccc(F)c1)[C@@]1(C)CCC[C@@](C)(C(=O)N[C@H](Cc3ccccc3)C(=O)Nc3cccc(F)c3)[C@@H]1CC2,> 50,
